In test [1] the test system is L1210. Put plainly: Cytostatic activity against Mycoplasma hyorhinis-infected mouse L1210 cells after 48 hrs by cell counting. Type of test: functional, cell-based. The following applies: L1210, 48 h. An outline of the steps: (§1)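 Suspension leukemia cells in DMEM with 10% FBS, 10 mM Hepes and 1 mM sodium pyruvate at 37 °C under 5% CO2. Seeded at 60 000 cells/well with graded compound levels. Grown 48 h (L1210) or 72 h (CEM), then counted by Coulter counter. Mean ± SD of two to four independent experiments.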

A short description of test [2]: Cytostatic activity against mouse L1210/0 cells after 48 hrs by cell counting. The format is functional, cell-based. As to conditions: L1210/0, 48 h. An outline of the steps: as §1
For test [3], the system named is CCRF-CEM. Put plainly: Cytostatic activity against human CEM/0 cells after 72 hrs by cell counting. The format is functional, cell-based. An outline of the steps:
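Suspension leukemia cells in DMEM with 10% FBS, 10 mM Hepes and 1 mM sodium pyruvate at 37 °C under 5% CO2. Seeded at 60 000 cells/well with graded compound levels. Grown 48 h (L1210) or 72 h (CEM), then counted by Coulter counter. […] Mean ± SD of two to four independent experiments.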

Test [4] relates to HeLa. Put plainly: Cytostatic activity against thymidine-kinase deficient human HeLa cells […]. Type of test: functional, cell-based.
The subject of test [5] is L1210. Put plainly: Ratio of IC50 for Mycoplasma hyorhinis-infected mouse L1210 cells to IC50 for mouse L1210/0 cells after 48 hrs by cell counting. The format is functional. An outline of the steps: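 Murine L1210/0 cells were compared with L1210/TK cells, selected for resistance to 5-bromo-2'-dUrd, and with L1210.Hyor cells, chronically infected with Mycoplasma hyorhinis. Cells were grown in DMEM with 10% FBS, 10 mM Hepes and 1 mM pyruvate at 37 °C and 5% CO2, then seeded at 60 000 cells/well with compound. They were Coulter-counted after 48 h. […] Mean of 2–4 experiments.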

The subject of test [6] is L1210. Put plainly: Cytostatic activity against thymidine-kinase deficient mouse L1210 cells after 48 hrs by cell counting. Type of test: functional, cell-based. The following applies: L1210, 48 h. An outline of the steps:
as §1

In test [7] the test system is CCRF-CEM. Briefly: Cytostatic activity against thymidine-kinase deficient human CEM cells after 72 hrs by cell counting. Type of test: functional, cell-based. An outline of the steps: as §1
For test [8], the system named is HeLa. Put plainly: Cytostatic activity against human HeLa cells […] by cell counting. Type of test: functional, cell-based.

Data on eight compounds can be found in ChEMBL document CHEMBL2177092, “Phosphoramidate ProTides of the anticancer agent FUDR successfully deliver the preformed bioactive monophosphate in cells and confer advantage over the parent nucleoside” (J Med Chem, 2011).

For `CCCOC(=O)[C@H](C)NP(=O)(OC[C@H]1O[C@@H](n2cc(F)c(=O)[nH]c2=O)C[C@@H]1O)Oc1cccc2ccccc12` (mixture of isomers), the IC50 in the test on L1210 [1] is 36 nM; in test [2], 30 nM; in the test on CCRF-CEM [3], 140 nM; in the test on HeLa [4] it was 2500 nM; with L1210 [6], 160 nM; in the test on CCRF-CEM [7], 1100 nM. In the test on HeLa [8], half-maximal inhibition (IC50) was put at 110 nM. In the test on L1210 [5], the “Ratio IC50” value was 1.2.
Consider `CCCCOC(=O)[C@H](C)NP(=O)(OC[C@H]1O[C@@H](n2cc(F)c(=O)[nH]c2=O)C[C@@H]1O)Oc1cccc2ccccc12` (mixture of isomers), for which the IC50 with L1210 [1] came to 21 nM; in test [2], 9.5 nM; with CCRF-CEM [3] it was 64 nM; in the test with HeLa [4], 2700 nM; in the test with L1210 [6], 110 nM; in the test with CCRF-CEM [7], 840 nM. The compound also gave an IC50 in the test with HeLa [8] of 120 nM. Also, the “Ratio IC50” value with L1210 [5] was found to be 2.2.
On to `CCCCCCOC(=O)[C@H](C)NP(=O)(OC[C@H]1O[C@@H](n2cc(F)c(=O)[nH]c2=O)C[C@@H]1O)Oc1cccc2ccccc12` (mixture of isomers), for which the IC50 in the test with L1210 [1] was 2.2 nM; in test [2], 3.2 nM; with CCRF-CEM [3], 80 nM; with HeLa [4] it was 1800 nM; in the test with L1210 [6], 76 nM; in the test on CCRF-CEM [7], 650 nM. Further, in the test on HeLa [8], half-maximal inhibition (IC50) was put at 39 nM. The “Ratio IC50” value in the test with L1210 [5] is 0.69.
With `C[C@H](NP(=O)(OC[C@H]1O[C@@H](n2cc(F)c(=O)[nH]c2=O)C[C@@H]1O)Oc1cccc2ccccc12)C(=O)OC1CCC1` (mixture of isomers), the IC50 was found to be 24 nM in the test with L1210 [1]; 11 nM in test [2]; 73 nM with CCRF-CEM [3]; 1500 nM in the test with HeLa [4]; 88 nM in the test with L1210 [6]; 1500 nM in the test on CCRF-CEM [7]. The compound further gave an IC50 in the test on HeLa [8] of 69 nM. In addition, the “Ratio IC50” value in the test with L1210 [5] came out at 2.2.
Turning to `C[C@H](NP(=O)(OC[C@H]1O[C@@H](n2cc(F)c(=O)[nH]c2=O)C[C@@H]1O)Oc1cccc2ccccc12)C(=O)OC1CCCC1` (mixture of isomers), the IC50 with L1210 [1] came to 24 nM; in test [2] it was 16 nM; with CCRF-CEM [3] it was 35 nM; in the test on HeLa [4], 2200 nM; in the test with L1210 [6], 130 nM; in the test on CCRF-CEM [7], 920 nM. In the test with HeLa [8], this compound showed an IC50 of 71 nM. Further, the “Ratio IC50” value in the test with L1210 [5] is listed as 1.5.
On to `CCCCCOC(=O)[C@H](CCSC)NP(=O)(OC[C@H]1O[C@@H](n2cc(F)c(=O)[nH]c2=O)C[C@@H]1O)Oc1ccccc1` (mixture of isomers), for which the IC50 turned out to be 410 nM in the test on L1210 [1]; 130 nM in test [2]; 350 nM in the test on CCRF-CEM [3]; 7100 nM with HeLa [4]; 2200 nM with L1210 [6]; 13000 nM in the test with CCRF-CEM [7]. In the test with HeLa [8], the IC50 worked out at 150 nM. For the same compound, the “Ratio IC50” value with L1210 [5] came to 3.2.
On to `CSCC[C@H](NP(=O)(OC[C@H]1O[C@@H](n2cc(F)c(=O)[nH]c2=O)C[C@@H]1O)Oc1ccccc1)C(=O)OCc1ccccc1` (mixture of isomers), for which the IC50 in the test with L1210 [1] was found to be 760 nM; in test [2], 58 nM; in the test on CCRF-CEM [3] it was 280 nM; in the test with HeLa [4], 11000 nM; in the test with L1210 [6] it was 4100 nM; in the test with CCRF-CEM [7], 25000 nM. This compound registered an IC50 with HeLa [8] of 150 nM. Further, in the test with L1210 [5], the “Ratio IC50” value worked out at 13.
`O=C(OCc1ccccc1)[C@@H]1CCCN1P(=O)(OC[C@H]1O[C@@H](n2cc(F)c(=O)[nH]c2=O)C[C@@H]1O)Oc1ccccc1` (mixture of isomers): the IC50 in the test with L1210 [1] is 18000 nM; in test [2], 350 nM; with CCRF-CEM [3] it was 980 nM; in the test on HeLa [4], 20000 nM; in the test on L1210 [6], 31000 nM; with CCRF-CEM [7], 28000 nM. In the test on HeLa [8], this compound had an IC50 of 1100 nM. Besides, the “Ratio IC50” value in the test with L1210 [5] was 51.
